Kir21 block: inhibitors of mouse Kir2.1 inward-rectifier potassium channel; AID 1672, 2009; B-score at 10 µM; Inward rectifier potassium channel 2 (Mus musculus), P35561; 310,000 compounds, 0.85% hits; HEK293-Kir2.1, FluxOR thallium flux fluorescence; active compounds read low;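 active = fluorescence ratio B-score at or below minus 3 SD of library scores, with starting-brightness B-score within 2 SD, cut at about -4.2 in these data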;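 note: channel flux triggered by added potassium and thallium sulfate stimulus; B-score of peak minus minimum fluorescence over baseline after thallium stimulus; more negative B-score means stronger Kir2.1 block with less thallium influx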
Target sequence (P35561 whole entry, looked up): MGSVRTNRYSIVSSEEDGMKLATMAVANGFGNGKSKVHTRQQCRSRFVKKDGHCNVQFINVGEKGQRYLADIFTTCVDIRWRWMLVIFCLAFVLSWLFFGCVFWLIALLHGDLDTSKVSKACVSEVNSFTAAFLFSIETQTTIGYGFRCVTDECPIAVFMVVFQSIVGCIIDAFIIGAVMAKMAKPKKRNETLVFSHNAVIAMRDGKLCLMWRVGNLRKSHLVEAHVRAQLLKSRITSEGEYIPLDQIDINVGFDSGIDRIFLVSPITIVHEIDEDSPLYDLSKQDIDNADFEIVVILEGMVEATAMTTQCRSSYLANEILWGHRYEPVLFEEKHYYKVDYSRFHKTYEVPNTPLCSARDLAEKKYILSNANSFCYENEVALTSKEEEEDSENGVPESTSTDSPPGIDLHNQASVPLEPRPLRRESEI
KCNQ1 pot: potentiators or activators of KCNQ1 channel, primary screen, cell-based, thallium flux, high-throughput. B-score at 10 µM. AID 2648, 2010. 310,000 compounds, 0.35% hits. CHO-K1 KCNQ1, thallium flux FluxOR fluorescence; active compounds read high. Potassium voltage-gated channel subfamily KQT member 1 (Homo sapiens), P51787;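 active = fluorescence ratio B-score, a plate-corrected score, at least three library SD, with initial intensity B-score within 5 SD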
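assay system = CHO-K1 cells stably expressing KCNQ1 | medium = assay buffer, equal DMSO in all wells | timing = 37 °C overnight plating, 90-min dark dye load, 20-min compound pretreatment | measured by = kinetic FluxOR thallium fluorescence, 10-s 1-Hz baseline, 110-s post-stimulus read | measure = fluorescence change relative to baseline, converted to B score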
hERG protect: hERG rescue from dofetilide block, primary screen, cell-based, CHO-hERG, FluxOR thallium flux, dofetilide IC70. 310,000 compounds, 0.51% hits. AID 1511, 2009. dofetilide IC70 present. Voltage-gated inwardly rectifying potassium channel KCNH2 (Homo sapiens), Q12809. activation (rescue from dofetilide block), less the hit threshold, % at 10 µM;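 active = activation above the mean of controls blocked by dofetilide plus 5 SD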;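 note: thallium influx through hERG after potassium depolarization seen as dye fluorescence rise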
KCNK9 block: KCNK9 potassium channel inhibitors, primary screen, HEK293 cells, thallium flux. Potassium channel subfamily K member 9 (Homo sapiens), Q9NPC2. FluxOR thallium flux fluorescence; active compounds read low. B-score at 10 µM. 310,000 compounds, 1.2% hits. AID 488922, 2010;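 active = ratio B-score over 3 SD below the library mean, with starting fluorescence within 5 SD of its mean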;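 note: negative B-score means less thallium flux so channel inhibition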
KCNK3 block: human KCNK3 channel inhibitors, primary screen, CHO cells, FluxOR thallium flux, B-score; 340,000 compounds, 0.84% hits; FluxOR fluorescence; active compounds read low; Potassium channel subfamily K member 3 (Homo sapiens), O14649; B-score at 10 µM;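 active = B-score under library mean minus 4 SD, starting fluorescence ratio at most library mean plus 5 SD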;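 note: more negative B-score means stronger inhibition of thallium flux through KCNK3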
KCNQ1 inh: inhibitors of human KCNQ1 channel, primary screen, cell-based, thallium flux, high-throughput; Potassium voltage-gated channel subfamily KQT member 1 (Homo sapiens), P51787; CHO-K1 KCNQ1, FluxOR thallium flux fluorescence; active compounds read high; B-score at 10 µM; 310,000 compounds, 1.3% hits; AID 2642, 2010;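 active = compounds whose thallium flux B-score, printed positive for inhibition, exceeds three library SD while starting fluorescence stays within three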;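 note: channel opened by potassium depolarization with thallium stimulus after 20 min compound exposure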
* hit, by the source's call; i = inactive; nt = no result shown. A selection: hits, their analogues and other compounds. The true share with any hit is near 3.7%.

SMILES	Kir21 block	KCNQ1 pot	hERG protect	KCNK9 block	KCNK3 block	KCNQ1 inh
O=C1c2ccc([N+](=O)[O-])cc2C(=O)N1c1ccc(Cl)cn1	-2.2	i	-11	i	i	i
Cc1cccc(-n2ncc3c(N4CC(C)CC(C)C4)ncnc32)c1 (configuration not stated)	0.67	i	-9	-7.1*	i	i
O=C(CCCN1C(=O)c2ccccc2C1=O)NCCc1ccc(OC(F)F)cc1	-2.4	i	-6	i	i	i
CCCCNS(=O)(=O)c1ccc2nc(SCC(=O)Nc3sccc3C#N)[nH]c2c1	-0.89	i	-23	i	i	11*
CC(C)NCC(O)Cn1c2c(c3ccccc31)CCc1c-2cnn1-c1ccccc1 (configuration not stated)	-6.1*	i	-18	i	i	i
O=C(O)c1ccc(NC2(C(=O)O)CCCC2)cc1	nt	nt	nt	nt	i	nt
CSc1ccc(OC2CCN(Cc3ccccc3)CC2)cc1	-20*	i	-17	i	i	i
CC(=O)N/N=C(/c1ccccc1)C(O)c1ccccc1 (configuration not stated)	0.41	i	-6	i	i	i
COCCN(C(=O)CSc1nnc(-c2ccccc2OC)o1)c1c(N)n(CC(C)C)c(=O)[nH]c1=O	0.75	i	-13	i	i	i
O=c1cc2c(nn1Cc1c(Cl)cccc1Cl)-c1ccccc1CC2	-0.78	9*	-5	i	i	i
C=CC[C@@H]1C=C[C@H](O/N=C/[C@@H](NS(=O)(=O)c2ccc(C)cc2)[C@H](C)/C=C/CC(=O)OC)[C@@H](CO)O1	-0.09	i	-5	i	nt	i
COc1cc(CNCCc2c[nH]c3ccccc23)ccc1OCc1ccccc1F	-8.2*	i	-27	i	i	i
CC(C)Cn1c(=O)c(C(=O)NCc2ccc3c(c2)OCO3)c(O)c2ccccc21	-0.01	i	-7	i	i	i
COc1cc(Cl)c(C)cc1NC(=O)CSc1ccc(C)cc1	-0.04	i	-4	i	i	i
CC(O)CNCc1ccc(-c2ccccc2)cc1 (configuration not stated)	0.15	i	-8	i	i	i
COc1ccc(-c2[nH]ncc2CNC(C)c2ccccc2Cl)cc1F (configuration not stated)	-7.3*	i	-8	i	i	i
O=C(Nc1ccc(C(F)(F)F)cc1)C1(c2ccccc2)CC1	0.18	i	-10	i	i	i
CCOc1cccc(C(=O)Nc2ccc3oc(Cc4ccc(Cl)cc4)nc3c2)c1	-0.65	i	-9	i	i	6*
CC(C)NC(=O)/C(C#N)=C/c1ccc(N(C)C)o1	-3.7	i	-14	i	i	7*
C=CCn1c(=S)[nH]c2sc3c(c2c1=O)CCCC3	-0.41	65*	12*	i	i	i
COc1ccc(C(=O)OC(COc2ccccc2)Cn2ccnc2)cc1 (configuration not stated)	-7*	i	-7	i	i	i
CCN(C(=O)COC(=O)c1oc2ccc(OC)cc2c1C)C1CCCCC1	0.11	i	-10	i	i	i
C=CCn1c(CSCc2ccc(Cl)cc2)nnc1SCC(=O)NCc1ccccc1	-4.8*	i	-9	i	i	i
O=C(Nc1ccc(N2CCCC2)c(Cl)c1)c1ccc2c(c1)OCCO2	1.3	i	-6	i	i	i
COc1ccccc1C(=O)NCC(=O)N/N=C/c1cc(Br)ccc1OCc1ccccc1	0.22	i	-18	-7.6*	i	i
SMILES	Kir21 block	KCNQ1 pot	hERG protect	KCNK9 block	KCNK3 block	KCNQ1 inh
Fc1ccc(NC(=S)NCCc2ccc(Cl)cc2)cc1	-4.4*	i	-22	i	i	i
O=C(CN1C(=O)COc2ccc(S(=O)(=O)N3CCOCC3)cc21)NCc1ccccn1	-0.43	i	-10	i	i	i
CC[C@@H](NS(=O)(=O)c1ccc(C)cc1)C(=O)Oc1ccc2c3c(c(=O)oc2c1)CCC3	0.01	i	-8	i	i	i
CCC(=O)Nc1ccccc1C(=O)OCC(=O)c1cccc2ccccc12	1.4	i	-10	-7.3*	-11*	i
CCOCCCN(C(=O)Cn1nnc(-c2ccc(C)o2)n1)C(C(=O)NCC1CCCO1)c1ccc(F)cc1 (configuration not stated)	0.34	i	-12	i	i	i
O=C(COc1ccc2c3c(c(=O)oc2c1)CCC3)N[C@@H](Cc1ccccc1)C(=O)O	1.8	i	5.3*	i	i	i
CCc1ccc2c(c1)Sc1ccccc1CC2N1CCN(C)CC1 (configuration not stated)	-2.9	i	-20	i	i	i
Cc1cc(C)nc(SCCCNCc2c(F)cccc2Cl)n1	-2.1	i	-8	i	i	i
CCOc1cc(CNc2ccccc2)cc(Br)c1OCC(=O)NC(C)(C)C	0.01	i	-4	i	i	i
Cc1cc([N+](=O)[O-])ccc1NC(=S)NC(=O)C(c1ccccc1)c1ccccc1	1.7	i	-8	i	i	7*
O=S(=O)(/C(=C/c1ccc(C(F)(F)F)cc1)c1nc2ccccc2[nH]1)c1ccccc1	-7.6*	i	-19	i	i	i
O=C(N/N=C/c1ccccc1C(=O)O)c1ccccc1Br	0.66	i	4.9*	i	i	i
COCCCn1c(C)cc(C(=O)CN2c3cccc4cccc(c34)S2(=O)=O)c1C	nt	nt	nt	nt	i	nt
Cc1ccccc1OCc1ccc(C(=O)N2CCOCC2)o1	0.05	i	-6	i	i	i
CCN1C(=O)[C@H]2[C@@H](c3ccc(-c4ccc(F)cc4)cc3)N[C@@](CC(C)C)(C(=O)OC)[C@H]2C1=O	-0.47	i	-8	i	i	i
O=C(CN1C(=O)NC2(CCc3ccccc32)C1=O)c1ccc(F)c(F)c1 (configuration not stated)	0.93	i	-6	i	i	i
Cc1ccc(C(=O)c2cc([N+](=O)[O-])ccc2N2CCCCC2)cc1	1.7	i	-12	-7.4*	i	i
COc1cc(/C=N/N(c2ccccc2)c2ccccc2)ccc1O	-1.7	i	-2	i	i	11*

Source: PubChem BioAssay (Johns Hopkins Ion Channel Center)
